{"data": "Experimental data from different studies", "organism": "Pseudomonas aeruginosa", "observed": "microbial growth", "note": "Compare with care: the assays were run in different laboratories."}
{"Structure (SMILES)": "CC(C)Oc1c(NC(=O)c2ccc(NC(=O)[C@H](CC(N)=O)NC(=O)c3ccc(NC(=O)c4ccc(C#N)cc4)cc3)cc2)ccc(C(=O)Nc2cc(C(=O)O)n(C)c2)c1O", "test system": "PA14", "MIC": "> 64 µg/mL"}
{"Structure (SMILES)": "COc1ncc(O)c2c1C[C@H]1C[C@H]3[C@H](N(C)C)C(O)=C(C(N)=O)C(=O)[C@@]3(O)C(O)=C1C2=O.Cl.Cl", "test": "broth dilution", "test system": "ATCC27853", "MIC": "> 32 µg/mL"}
{"Structure (SMILES)": "O=C1C[C@@H](c2ccc(O)cc2)Oc2cc(O)cc(O)c21", "test": "broth dilution", "test system": "PAO1", "MIC": "128 µg/mL"}
{"Structure (SMILES)": "CC1(C)SC2C(NC(=O)C(NC(=O)C3=C(O)C(c4ccccc4)NC3=O)c3ccccc3)C(=O)N2C1C(=O)O (stereo not drawn)", "MIC": "50 µg/mL"}
{"Structure (SMILES)": "CN(C)[C@@H]1C(O)=C(C(N)=O)C(=O)[C@@]2(O)C(O)=C3C(=O)c4c(cc5ccccc5c4O)C[C@H]3C[C@@H]12", "test": "broth dilution", "test system": "ATCC27853", "MIC": "32 µg/mL"}
{"Structure (SMILES)": "CC(C)Oc1c(NC(=O)c2ccc(NC(=O)[C@H](CC(N)=O)NC(=O)c3ccc(NC(=O)c4ccc5c(c4)COC5=O)cc3)cc2)ccc(C(=O)Nc2ccc(C(=O)O)cc2)c1O", "test system": "PA14", "MIC": "> 64 µg/mL"}
{"Structure (SMILES)": "Cc1c(CN(C)C(=O)/C=C/c2cnc3c(c2)CC(NC(=O)OC(C)(C)C)C(=O)N3)oc2ccccc12 (stereo not drawn)", "test": "broth dilution", "test system": "PA01", "MIC": "> 32 µg/mL"}
{"Structure (SMILES)": "C[C@H]1COc2c(N3CCN(C)CC3)c(F)cc3c(=O)c(C(=O)O)cn1c23", "test": "broth dilution", "test system": "CMCC10104", "MIC": "138 µM"}
{"Structure (SMILES)": "CC1(C)SC2C(NC(=O)C(NC(=O)C3=C(O)C(Cc4ccc(F)cc4)NC3=O)c3ccccc3)C(=O)N2C1C(=O)O (stereo not drawn)", "MIC": "25 µg/mL"}
{"Structure (SMILES)": "CCCCCCC#Cc1cncc(-c2nnc(SCc3ccc(Cl)cc3)n2C2CC2)c1", "MIC": "≥ 20 µg/mL"}
{"Structure (SMILES)": "O=C(Nc1ccc([N+](=O)[O-])cc1F)c1ccccc1O", "test": "broth dilution", "test system": "ATCC27853", "MIC": "> 64 µg/mL"}
{"Structure (SMILES)": "c1ccc(NCc2ccc(Oc3ccccn3)cc2)cc1", "MIC": "> 25 µg/mL"}
{"Structure (SMILES)": "C/C(O)=C1\\C(=O)C(CC(C)C)N(C(=O)CCCCCc2ccccc2)C1=O (stereo not drawn)", "test system": "PA01", "MIC": "> 200 µg/mL"}
{"Structure (SMILES)": "Cc1ccc(C)n1-c1ccc(-c2nnco2)cc1", "test": "broth dilution", "test system": "ATCC10145", "setting": "18 h", "MIC": "4 µg/mL"}
{"Structure (SMILES)": "CCCCCCCCCCCC(=O)Oc1c(C)c(O)c(C(=O)/C=C/c2ccccc2)c(OC)c1C", "test": "broth dilution", "test system": "ATCC27853", "MIC": "5000 µg/mL"}
{"Structure (SMILES)": "O=C(Cc1cc(O)c(O)c(O)c1)NCCCCCCCC[P+](c1ccccc1)(c1ccccc1)c1ccccc1.[Br-]", "test": "broth dilution", "test system": "ATCC27853", "setting": "18 h", "MIC": "> 32 µg/mL"}
{"Structure (SMILES)": "CN(C)[C@@H]1C(O)=C(C(N)=O)C(=O)[C@@]2(O)C(O)=C3C(=O)c4c(O)c(NCC(C)(C)CN5CCCC5)nc(Cl)c4C[C@H]3C[C@@H]12.Cl", "test": "broth dilution", "test system": "ATCC27853", "MIC": "32 µg/mL"}
{"Structure (SMILES)": "O=C1NN=C(N=Cc2ccccc2O)C1=NNn1c(-c2ccccc2)nc2ccccc2c1=O", "test": "broth dilution", "setting": "24 h", "MIC": "111 µM"}
{"Structure (SMILES)": "CC(C)Oc1c(NC(=O)c2ccc(NC(=O)[C@H](CC(N)=O)NC(=O)c3ccc(NC(=O)c4ccc(C#N)cc4)cc3)cc2)ccc(C(=O)O)c1O", "test system": "PA14", "MIC": "> 64 µg/mL"}
{"Structure (SMILES)": "COc1ccc(-c2nc3ccccc3n2Cc2ccccc2)cc1OC", "test": "broth dilution", "test system": "ATCC27853", "MIC": "256 µg/mL"}
{"Structure (SMILES)": "COc1cc(C(=O)Nc2ccc(C(=O)N[C@@H](CC(N)=O)C(=O)Nc3ccc(C(=O)Nc4ccc(C(=O)Nc5ccc(C(=O)O)cc5)c(O)c4OC(C)C)cc3)cc2)ccc1C#N", "test system": "PA14", "MIC": "> 64 µg/mL"}
{"Structure (SMILES)": "C[C@H]1[C@H](NC(=O)/C(=N\\OC(C)(C)C(=O)O)c2csc(N)n2)C(=O)N1S(=O)(=O)O", "test": "agar dilution", "test system": "PAO1", "MIC": "4 µg/mL"}
{"Structure (SMILES)": "Cc1cc(C(=O)Nc2ccc(C(=O)N[C@@H](CC(N)=O)C(=O)Nc3ccc(C(=O)Nc4ccc(C(=O)Nc5ccc(C(=O)O)cc5)c(O)c4OC(C)C)cc3)cc2)ccc1C#N", "test system": "PA14", "MIC": "4 µg/mL"}
{"Structure (SMILES)": "[H]/N=C(/N)N[C@H]1[C@H](O)[C@@H](O)[C@H](O[C@@H]2O[C@@H](C)[C@](O)(C=O)[C@H]2O[C@@H]2O[C@@H](CO)[C@H](O)[C@@H](O)[C@@H]2NC)[C@@H](N/C(N)=N\\[H])[C@@H]1O", "test": "broth dilution", "test system": "PAO1", "MIC": "64 µg/mL"}
{"Structure (SMILES)": "CNc1nc(Cl)c2c(c1O)C(=O)C1=C(O)[C@]3(O)C(=O)C(C(N)=O)=C(O)[C@@H](N(C)C)[C@@H]3C[C@@H]1C2.Cl.Cl.Cl", "test": "broth dilution", "test system": "ATCC27853", "MIC": "8 µg/mL"}
{"Structure (SMILES)": "CCCCCCCCCC(=O)Oc1c(C)c(O)c(C(=O)/C=C/c2ccccc2)c(OC)c1C", "test": "broth dilution", "test system": "ATCC27853", "MIC": "5000 µg/mL"}
{"Structure (SMILES)": "COc1c2c(c(O)c3cc(CN(C)C)ccc13)C(=O)C1=C(O)[C@]3(O)C(=O)C(C(N)=O)=C(O)[C@@H](N(C)C)[C@@H]3C[C@@H]1C2", "test": "broth dilution", "test system": "ATCC27853", "MIC": "16 µg/mL"}
{"Structure (SMILES)": "CN(C)[C@@H]1C(O)=C(C(N)=O)C(=O)[C@@]2(O)C(O)=C3C(=O)c4c(O)c(NC(=O)CNC(C)(C)C)nc(Cl)c4C[C@H]3C[C@@H]12.Cl.Cl.Cl", "test": "broth dilution", "test system": "ATCC27853", "MIC": "> 32 µg/mL"}
{"Structure (SMILES)": "C/C(=C\\c1ccc(C#N)cc1)C(=O)Nc1ccc(C(=O)N[C@@H](CC(N)=O)C(=O)Nc2ccc(C(=O)Nc3ccc(C(=O)Nc4ccc(C(=O)O)cc4)c(O)c3OCC(C)C)cc2)cc1", "test system": "PA14", "MIC": "> 64 µg/mL"}
{"Structure (SMILES)": "Cc1ccc2nc(-c3ccc([N+](=O)[O-])cc3)n(Cc3ccccc3Cl)c2c1", "test": "broth dilution", "test system": "ATCC27853", "MIC": "256 µg/mL"}
{"Structure (SMILES)": "CCCCCCC/C=C/C(=O)N1CC(=O)/C(=C(\\C)O)C1=O", "test system": "PA01", "MIC": "200 µg/mL"}
{"Structure (SMILES)": "O=C(CCCCCCCC[P+](c1ccccc1)(c1ccccc1)c1ccccc1)Nc1cc(O)c(O)c(O)c1.[Br-]", "test": "broth dilution", "test system": "ATCC27853", "setting": "18 h", "MIC": "> 32 µg/mL"}
{"Structure (SMILES)": "CC(C)Oc1c(NC(=O)c2ccc(NC(=O)[C@H](CC(N)=O)NC(=O)c3ccc(NC(=O)c4cc(C#N)cn4C)cc3)cc2)ccc(C(=O)Nc2ccc(C(=O)O)cc2)c1O", "test system": "PA14", "MIC": "> 64 µg/mL"}
{"Structure (SMILES)": "O=C1NN=C(N=Cc2ccc(O)c(O)c2)C1=NNn1c(-c2ccccc2)nc2ccccc2c1=O", "test": "broth dilution", "setting": "24 h", "MIC": "53.5 µM"}
{"Structure (SMILES)": "Cc1ccc(C)n1-c1ccc(-c2nnc(-c3ccc(N(C)C)cc3)[nH]2)cc1", "test": "broth dilution", "test system": "ATCC10145", "setting": "18 h", "MIC": "250 µg/mL"}
{"Structure (SMILES)": "Clc1ccccc1NCc1ccc(Oc2ccccn2)cc1", "MIC": "> 25 µg/mL"}
